INS promoter act: TRM-6 insulin promoter activation; activation, % at 2 µM; TRM-6 cells, insulin promoter eGFP reporter, imaging; plate-scaled: unstimulated 0, stimulated control 100; 130,000 compounds, 0.81% hits;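 active = activation at 2 µM above a set limit, confirmed on inspection of the cell images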;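 note: share of cells whose green reporter signal exceeds an intensity cutoff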
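System – human fetal islet-derived TRM-6 cells with tamoxifen-inducible insulin promoter–eGFP reporter · Amount – 1,000 cells per well · Schedule – overnight tamoxifen, then two-day compound incubation at 37 °C · Detection – high-content imaging of fixed cells with Hoechst nuclear stain · Read-out – percent cells above green-intensity threshold, converted to percent activation versus plate controls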
Hits are given with their value; – = inactive. This excerpt belongs to a sample that is enriched for hits.

SMILES | INS promoter act
COc1cccc(NC(=O)c2cc(OC)c(OC)c(OC)c2Br)c1 | –
O=C(Nc1ccc2c(c1)CCC2)C1CCN(c2ncccn2)CC1 | –
O=C(O)C1CC=CCC1C(=O)NC1CCCCC1 (stereo not drawn) | –
COc1ccc(/C(N)=N/OC(=O)Cc2ccc(OC)c(OC)c2)cc1 | 209.7
Cc1ccc(NCC(O)C(O)C(O)CO)cc1C (stereo not drawn) | 427
COc1ccc(-c2[nH]ncc2CNCCc2ncccc2C)cc1F | –
O=C(/C=C\c1cccs1)c1c(O)ccc2ccc(=O)oc12 | –
S=C(NCCc1ccccc1)Nc1cccc2cnccc12 | –
CSc1ccc(CN(C)CC(=O)NC(C)c2ccccc2)cc1 (stereo not drawn) | –
Cc1ccnc2ccc(SC(F)(F)F)cc12 | 417
COc1cccc(C2C(C(N)=O)=C(C)Nc3nc(-c4ccccc4Cl)nn32)c1 (stereo not drawn) | –
COc1ccc(Cl)cc1NC(=O)c1ccccc1C | –
CCCCN(CCCC)S(=O)(=O)c1ccc(NC(=O)CN2CCOCC2)cc1 | –
C=C(C)c1cccc(C(C)(C)NC(=O)N2CCN(c3ccccc3OC)CC2)c1 | –
O=C(NCCCn1ccnc1)c1cccc(S(=O)(=O)NCc2ccccc2)c1 | 400
CN1C(=O)CC(C(=O)O)SC1=Nc1cccc(C(F)(F)F)c1 (stereo not drawn) | –
O=C(N1CCCCCC1)N1CCN(C(=O)N2CCOCC2)CC1 | 488
CN1/C(=N\O)c2cccc3cccc1c23 | –
O=C(c1cccc(-c2ccc(O)cc2)c1)N1CCN(c2ccc(F)cc2)CC1 | –
COc1ccc(N(CC(=O)Nc2ccccc2C(=O)NCCc2ccccc2)S(C)(=O)=O)cc1OC | –
CCN(CC)S(=O)(=O)c1ccc(C(=O)Nc2ccc(Cc3ccncc3)cc2)cc1 | –
CC(C)C(=O)Nc1cccc(NC(=O)c2cc3ccccc3o2)c1 | –
CCCn1c(SCC(=O)c2cc(C)c(C)cc2C)n[nH]c1=O | –
Clc1ccc(CNc2nc(CN3CCOCC3)nc3scc(-c4ccccc4)c23)cc1 | –
O=C(Nc1cccc2c1C(=O)NC2=O)c1ccc(N2C(=O)CCC2=O)cc1 | –
SMILES | INS promoter act
CCOc1ccccc1-n1c(SCC(N)=O)nnc1-c1ccccc1 | 154.5
O=C(CCCCl)NC(=S)Nc1cc(C(F)(F)F)ccc1N1CCOCC1 | –
CC1CC(C)CN(CC(C)(C)NS(=O)(=O)c2ccc(Cl)cc2)C1 (stereo not drawn) | –
CC(CC(=O)Nc1nc2ccccc2[nH]1)c1ccccc1 (stereo not drawn) | –
COc1ccccc1NC(=S)NC(=O)c1ccc(Cn2cc(Br)cn2)cc1 | –
CCCCOC(=O)/C(=C\c1ccc([N+](=O)[O-])o1)NC(=O)c1ccccc1 | –
N#CCC(=O)N1CCN(C=O)CC1 | –
O=C(N1CCOCC1)N1CCN(C(=O)N(c2ccccc2)c2ccccc2)CC1 | –
COc1ccc(-c2nc3cc(NC(=O)c4ccc5c(c4)OCO5)ccc3o2)cc1 | –
CCN(CC)C(=O)C12CC3CC(CC(Br)(C3)C1)C2 | –
CCCn1c(SCC(=O)Nc2ccccc2Oc2ccccc2)n[nH]c1=O | –
Nc1nc(CSc2nnnn2-c2ccccc2)nc(N2CCCc3ccccc32)n1 | 447
Cc1cc(NC(=O)CN2C(=O)NC3(CCC(C)CC3)C2=O)no1 (stereo not drawn) | –
Cc1nn(C)cc1C(C(=O)NC1CCCCC1)N(C(=O)Cc1cccs1)c1ccc(C(C)C)cc1 (stereo not drawn) | 200.0
O=C(CCCNC(=O)/C(=C\c1ccccc1F)NC(=O)c1ccccc1)OCc1ccccc1 | 257.1
COc1cc(S(=O)(=O)Nc2cccc(C)c2)ccc1NC(=O)c1cccnc1 | –
O=C(O)c1ccc(C(=O)Nc2cccc(NC(=O)C3CCCO3)c2)cc1 (stereo not drawn) | –
S=c1[nH]nc(Cc2sc(-c3ccccc3)nc2-c2ccccc2)o1 | –
Fc1ccc(-c2cc(C(F)(F)F)n3ncnc3n2)cc1 | 235
CCOc1cc(CNCCCN2CCOCC2)cc(Br)c1OCc1ccccc1Cl | –
COc1ccc(C(=O)NNC2=CC(=O)CC(C)(C)C2)cc1OC | –
COc1ccccc1/C=C1\CCCC2=C1Nc1nnnn1C2c1ccccc1OC (stereo not drawn) | –
Cc1ccc(OC(=O)c2cccc(S(=O)(=O)N3CCCC3)c2)c(-n2nc3ccccc3n2)c1 | –
O=C(Nc1nc(SCc2ccc(F)cc2)ns1)c1ccco1 | –
CCCn1c(SCC(=O)Nc2ccc(C(=O)Nc3ccccc3OC)cc2)n[nH]c1=O | –
CC(C)OC(=S)N/C(=N\S(=O)(=O)c1ccccc1)c1ccccc1 | –
Cc1cccc(-c2nsc(SCC(=O)NCC3CCCO3)n2)c1 (stereo not drawn) | –
Cc1ccc(OCc2ccc(C(=O)Nc3nc4ccccc4n3C)o2)c([N+](=O)[O-])c1 | –
COC(=O)c1ccc(CN2CCN(CC=C(C)C)C(CCO)C2)cc1 (stereo not drawn) | –
C/C(=N/OC(=O)C1CC12CCC2)c1ccc(Br)cc1 (stereo not drawn) | –
